The structures appear in SMILES notation.

A short description of this series: Toxicity liver stage against HepG2, at 10uM. In kind it is cell-based. Further details: test concentration 10 uM, cell line HepG2-A16-CD81EGFP. The conditions noted are these: human, HepG2-A16-CD81EGFP cells; read-out: INHIBITION
An outline of the steps:
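Uninfected HepG2-A16-CD81EGFP cells, 3 × 10^3 per well, 1536-well, plated on prespotted compound at 10 μM final, parasite-free screening media added to match infected plates; puromycin 10 μM positive, DMSO 0.5% negative; run in parallel with 48 h PbLuc assay at 37 °C, 5% CO2; viability by CellTiter-Glo luminescence, normalized to controls.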
On to `NC(CC1CCCCC1)c1ccccc1` (stereo unspecified), for which the cytotoxicity at 10 µM is -4.8%.

As for `O=C(NC[C@H]1OC[C@@H](NC2COC2)[C@@H]1O)c1ccccc1`, the cytotoxicity at 10 µM is -1.05%.

For `Cc1ccc2c(c1)nc1n2[C@@H](CNC(=O)c2cccnc2)COC1`, the cytotoxicity at 10 µM stood at 5.29%.

As for `Cc1ccc(CN2CC[C@H](c3nnc(COc4ccc(F)cc4)o3)C2)o1`, the cytotoxicity at 10 µM amounted to 5.2%.

Turning to `CCCC(=O)n1ccn(S(=O)(=O)c2ccc(C)cc2)c1=O`, the cytotoxicity at 10 µM was 8.08%.

With `COc1ccc(C2CCCCCN2Cc2cn(C)nc2C)cc1` (stereo unspecified), the cytotoxicity at 10 µM is -4.96%.

`COc1ccc2c(c1)OC1(CCN(Cc3ccccc3C)CC1)CC2=O`: the cytotoxicity at 10 µM was 6.52%.

Regarding `CN1C(=O)C2(CC(=O)Nc3c2cnn3C(C)(C)C)c2c(Cl)cccc21` (stereo unspecified), the cytotoxicity at 10 µM worked out at 3.41%.

Regarding `Cn1c(CN2CCOCC2)cc(=O)c(O)c1CN1CCOCC1`, the cytotoxicity at 10 µM is -5.61%.

For `O=C(CN1C(=O)CCC1=O)NCC1(O)CCc2ccccc21` (stereo unspecified), the cytotoxicity at 10 µM is -15.7%.

For `CC(C)Nc1nc2c(c(NC3CC3)n1)CN(C(=O)c1ccncc1)CC2`, the cytotoxicity at 10 µM was -2.29%.

For the compound `CS(=O)(=O)N1C[C@H]2CCC[C@@]2(COCC2CCOCC2)C1`, the cytotoxicity at 10 µM is -0.173%.

Consider `O=C(c1nc2c(s1)CCCN2C(=O)C1CC1)N1CCCC1`, for which the cytotoxicity at 10 µM was 7.02%.

Regarding `CS(=O)(=O)N1CCOC2(CCN(c3nccs3)CC2)c2ccccc21`, the cytotoxicity at 10 µM came to 1.18%.

Take `COCCNC(=O)C1CN(Cc2ccsc2)Cc2ccnn2C1` (stereo unspecified): the cytotoxicity at 10 µM was -6.07%.

In the case of `CNC(=O)[C@@]12CCC3(CCN(S(=O)(=O)C4CC4)CC3)[C@@H]1CN(C(C)=O)C2`, the cytotoxicity at 10 µM is -0.201%.

With `O=C(Cc1ccsc1)N1CCn2cc(Cn3cncn3)nc2C1`, the cytotoxicity at 10 µM was -142%.

On to `COc1cccc(C2CC(=O)Nc3nc(N)sc32)c1OC` (stereo unspecified), for which the cytotoxicity at 10 µM is 3.74%.

Regarding `Cc1csc([C@@H]2C[C@@H]3CCN(C(=O)c4cc(C)on4)C[C@H]3O2)n1`, the cytotoxicity at 10 µM was determined as 4.88%.

`O=C(c1ccsc1)N1CC(C(=O)N2CCOCC2)C2(CCOCC2)C1` (stereo unspecified): the cytotoxicity at 10 µM is -1.1%.

In the case of `CCN(CC)c1nc(Nc2cccc(C(=O)O)c2)nc2ccccc12`, the cytotoxicity at 10 µM worked out at 12%.

Turning to `CN1CCN(C(=O)c2[nH]nnc2Nc2ccccc2F)CC1`, the cytotoxicity at 10 µM turned out to be 1.36%.

Consider `Cc1nn(C)c(C)c1NC(=O)CCn1ncc2c(C)cccc21`, for which the cytotoxicity at 10 µM was -10.8%.

As to `COCCC(=O)NCc1ccc(-c2ccccc2C(=O)O)cn1`, the cytotoxicity at 10 µM came out at 1.92%.

Regarding `Fc1cccc(CN2CCC[C@H](Cn3nnc(-c4ccccn4)n3)C2)c1`, the cytotoxicity at 10 µM came to 3.44%.

For the compound `CO[C@@H]1CC[C@@H](NC(=O)CCc2ccc(Cl)cc2)[C@H]1O`, the cytotoxicity at 10 µM turned out to be 3.84%.

Turning to `Cc1ncoc1C(=O)N1CCCC(c2ccc3c(N)nn(C)c3n2)C1` (stereo unspecified), the cytotoxicity at 10 µM amounted to 2.76%.

On to `Cc1cc(N(C)Cc2ncc(-c3ccccc3C(=O)O)s2)ncn1`, for which the cytotoxicity at 10 µM is -0.241%.

As for `Cc1cc(C(F)F)nn1C(C)C(=O)NCc1nccn1C` (stereo unspecified), the cytotoxicity at 10 µM stood at 4.86%.

`CC(C)C(=O)N1CCCC([C@@H]2C[C@H](C(F)F)n3ncnc3N2)C1` (stereo partly specified): the cytotoxicity at 10 µM was -3.41%.

Take `CO[C@H]1CCN(C(=O)c2ccc3[nH]nnc3c2)C[C@@]12CCCO2`: the cytotoxicity at 10 µM is -5.38%.

Take `Cc1cncc(C(=O)N[C@@H]2CC[C@@H](N3CCOCC3)[C@@H]2O)c1`: the cytotoxicity at 10 µM was 0.331%.

`CNC(=O)c1cccc(C2CNCCN2C(=O)C2CCNCC2)c1` (stereo unspecified): the cytotoxicity at 10 µM was -2.39%.

Turning to `O=C(c1ccc(Cl)cc1)N1CCC(N2CCNC2=O)CC1`, the cytotoxicity at 10 µM worked out at 12.6%.

Regarding `Cc1c(CNC2CCN(c3ccccc3OC(F)F)C2)cnn1C` (stereo unspecified), the cytotoxicity at 10 µM is -1.77%.

As to `CC(C)(NC(=O)NCc1cccc(Br)c1)C(=O)O`, the cytotoxicity at 10 µM was determined as 9.13%.

With `CCc1nc(Cn2cncc(Br)c2=O)no1`, the cytotoxicity at 10 µM is -11.8%.

Regarding `CC1CN(C(=O)c2ccc(C(N)=O)cc2)c2ccc(F)cc2O1` (stereo unspecified), the cytotoxicity at 10 µM amounted to 8.07%.

For the compound `Cc1noc(C)c1NC(=O)CCn1cc(Br)ccc1=O`, the cytotoxicity at 10 µM stood at 7.07%.

With `CC(Cn1ccnc1)NC(=O)NCCN1CCCCCC1=O` (stereo unspecified), the cytotoxicity at 10 µM was -1.26%.

As to `Cc1cnn(CC(=O)N(CC2CN(C)CCO2)c2nccs2)c1` (stereo unspecified), the cytotoxicity at 10 µM was 1.79%.

With `COc1cc(C(=O)NS(=O)(=O)c2cncc(Br)c2)cc(Cl)c1OC`, the cytotoxicity at 10 µM is -2.21%.

In the case of `CC(C)c1cc(NC(=O)CN2CCCC(Cn3cncn3)C2)on1` (stereo unspecified), the cytotoxicity at 10 µM was 14%.

Consider `Cc1cnc(C(C)(C)NC(=O)NCc2ccc(C#N)cc2F)s1`, for which the cytotoxicity at 10 µM was determined as 15.1%.

Regarding `CC(C)N(C)Cc1ccccc1CNc1ccc2nncn2n1`, the cytotoxicity at 10 µM came to 0.425%.

For `Cc1ccc(CNC(=O)CN2CCN(CCO)CC2)s1`, the cytotoxicity at 10 µM turned out to be 9.03%.

For the compound `CSCc1cc(F)ccc1CNCc1cccc(O)c1`, the cytotoxicity at 10 µM is -3.58%.

Turning to `Cn1cnnc1C1CCCN(C(=O)c2cc(C3CC3)on2)C1` (stereo unspecified), the cytotoxicity at 10 µM worked out at 5.14%.

Regarding `Cc1nn(C)c(N(C)C)c1CNC1CCCCNC1=O` (stereo unspecified), the cytotoxicity at 10 µM was found to be 7.76%.

In the case of `O=C(Nc1ccccc1Cn1cccn1)N1CCC(N2CCCC2)C1` (stereo unspecified), the cytotoxicity at 10 µM worked out at 2.06%.

On to `CCN(CC)C(=O)C1CCN(c2ccc(Cl)cc2C#N)CC1`, for which the cytotoxicity at 10 µM worked out at 12.2%.

In the case of `CC(=O)c1ccc(-n2c(C)cn(CCC#N)c2=O)cc1`, the cytotoxicity at 10 µM was determined as 19.3%.

Regarding `CC(C)OCCCNC(=O)CSc1nnc(OC(C)C)s1`, the cytotoxicity at 10 µM is -5.89%.

`Cc1ccc(C(C)NC(=O)Cc2c(C)nc3c(c2C)c(=O)[nH]n3C)o1` (stereo unspecified): the cytotoxicity at 10 µM is -16.3%.

On to `O=C(Nc1cccc(CN2CCOC2=O)c1)N1CCOCC1`, for which the cytotoxicity at 10 µM was -8.6%.

Turning to `Cc1ncoc1C(=O)N1CCn2c(COc3cccnc3)cnc2C1C` (stereo unspecified), the cytotoxicity at 10 µM was -8.93%.

In the case of `Cn1cc(-c2nnn3c2COC(CNCC2CCOCC2)C3)cn1` (stereo unspecified), the cytotoxicity at 10 µM stood at 0.171%.

For `CCCN(C)c1ncc2c(n1)N(C)CCN(CC1CC1)C2=O`, the cytotoxicity at 10 µM was -5.69%.

Take `Cc1cc(CN2CCC=C(CN(C)C(=O)c3ccco3)C2)no1`: the cytotoxicity at 10 µM was 6.65%.

Turning to `CCC(C)N(Cc1ccc(C)cc1)Cc1c[nH]c(C)n1` (stereo unspecified), the cytotoxicity at 10 µM came out at 7.87%.

On to `O=C(O)C1(Cc2ccccc2Cl)CCN(c2ncccn2)CC1`, for which the cytotoxicity at 10 µM stood at 7.04%.

`CC(=O)Nc1ccc(Cl)c(C(=O)N(C)Cc2nc(C)c[nH]2)c1`: the cytotoxicity at 10 µM was found to be 1.37%.

Regarding `CCn1c(CN(C)C)nnc1C1CCN(Cc2ccc(Cl)c(F)c2)CC1`, the cytotoxicity at 10 µM was 3.73%.

Consider `Cc1ccn(CCNc2ncnc3c2CCN(S(C)(=O)=O)CC3)n1`, for which the cytotoxicity at 10 µM was -3.03%.

Take `c1cc(-c2cnccn2)cc(-c2ccn(CCN3CCCCC3)n2)c1`: the cytotoxicity at 10 µM is -4.54%.

With `Cn1nc(C2CC2)c2c1NC(=O)CC2c1ccc(CN2CCCCC2)s1` (stereo unspecified), the cytotoxicity at 10 µM was -6.37%.

With `Cn1c(CO)nnc1CC1CCN(Cc2ccc(C#N)cc2)CC1`, the cytotoxicity at 10 µM worked out at 4.98%.

As to `OC1CCCOC12CCN(c1ncccn1)CC2` (stereo unspecified), the cytotoxicity at 10 µM came to 3.73%.

For the compound `O=C1CCCN1Cc1nc(-c2ccsc2)no1`, the cytotoxicity at 10 µM was -5.41%.

As for `CN1CCN(C2CCOCC2)CC12CCC(=O)N(CC1CC1)CC2` (stereo unspecified), the cytotoxicity at 10 µM is -1.93%.

As to `O=C(Cc1ccc(F)cc1Cl)N1C[C@@H](CN2CCC(O)CC2)[C@@H](CO)C1`, the cytotoxicity at 10 µM worked out at 9.32%.

On to `COc1cc(C)ccc1OCc1nc(C(=O)N2CCC(C)CC2)co1`, for which the cytotoxicity at 10 µM is -45%.

Consider `Cc1cc(C)nc(CCNC(=O)C(c2ccc(F)cc2)N(C)C)n1` (stereo unspecified), for which the cytotoxicity at 10 µM is -40.1%.

With `CS(=O)(=O)NC1CCN(C(=O)NCCc2ccccn2)CC1`, the cytotoxicity at 10 µM was -14.4%.

`CCCNC(=O)NC(=O)CN1CCN(Cc2nccn2CC)CC1`: the cytotoxicity at 10 µM was -14.3%.

Regarding `CCn1cc(NC(=O)C2CCN(CCOC(C)C)CC2)cn1`, the cytotoxicity at 10 µM is -5.4%.

With `CN(C)CC1CN(c2ccc(C#N)cn2)CCO1` (stereo unspecified), the cytotoxicity at 10 µM is -4.67%.

Take `COCCc1noc(CN2CCCCC2Cn2cc(C)cn2)n1` (stereo unspecified): the cytotoxicity at 10 µM was -8.54%.

For the compound `Cc1nn(C)c(C)c1C1CCCN1Cc1cccc(C(N)=O)c1` (stereo unspecified), the cytotoxicity at 10 µM was -10.2%.

On to `CC(O)CN1CCN(C(=O)c2cccn2Cc2ccncc2)CC1` (stereo unspecified), for which the cytotoxicity at 10 µM was -10.9%.

Regarding `O=C(NCCc1cccc(F)c1)NCC(O)c1cccc(F)c1` (stereo unspecified), the cytotoxicity at 10 µM is -13.1%.

Turning to `COc1ccc(CCC(=O)Nc2cccnc2N2CCCC2)cc1Br`, the cytotoxicity at 10 µM was 1.06%.

`FC(F)CNc1cnc(C2CCCN2)cn1` (stereo unspecified): the cytotoxicity at 10 µM is 0.865%.

Take `COc1cc(C(C)=O)ccc1OCCNCc1ccco1`: the cytotoxicity at 10 µM was -5.05%.

For the compound `CN1CCO[C@H]2CN(S(=O)(=O)c3ccc(C#N)cc3)C[C@H]21`, the cytotoxicity at 10 µM turned out to be 7.25%.

As for `O=c1ccc2c(n1CC1CCOCC1)CCN(Cc1ccoc1)CC2`, the cytotoxicity at 10 µM is -128%.

On to `Cc1ccccc1N1CC2(CCCCN2CC2CC2)CC1=O` (stereo unspecified), for which the cytotoxicity at 10 µM turned out to be 10.4%.

In the case of `CN1C[C@@H]2CN(C(=O)NCc3ccccc3)CCC[C@]2(C(=O)O)C1`, the cytotoxicity at 10 µM was determined as 9.55%.

Consider `O=C([C@H]1COC[C@H]2CN(C3CCCC3)C[C@H]21)N1CCCCO1`, for which the cytotoxicity at 10 µM is -9.47%.

In the case of `O=C1CC2(CCN(Cc3cccnc3)C2)CN1c1cncnc1` (stereo unspecified), the cytotoxicity at 10 µM is -65.7%.

As to `Cc1ccc(C(=O)N2CCn3cc(CN(C)Cc4ccco4)nc3C2)o1`, the cytotoxicity at 10 µM was 12.4%.

`Cn1cc(C(=O)N2CC[C@@H]3[C@@H]2CCN3Cc2ccccc2)cn1`: the cytotoxicity at 10 µM is -69.8%.

On to `Cc1cccc(CN2CC3(CCN(C4CCOC4)CC3)OCC2=O)n1` (stereo unspecified), for which the cytotoxicity at 10 µM is -2.92%.

On to `CN1CC(=O)N(c2cccc(F)c2)CC12CCN(S(=O)(=O)C1CC1)C2` (stereo unspecified), for which the cytotoxicity at 10 µM was -71.8%.

On to `CC(C)NC(=O)[C@H]1C[C@H]2CN(C(=O)NCCc3ccccc3)C[C@@H]1O2`, for which the cytotoxicity at 10 µM was found to be 1.25%.

For the compound `CS(=O)(=O)CCC(=O)N1C[C@H]2CC[C@@H](C1)N(Cc1ccccn1)C2=O`, the cytotoxicity at 10 µM was determined as 7.23%.

(Values after ChEMBL document CHEMBL4513216, “Probing the Open Global Health Chemical Diversity Library for Multistage-Active Starting Points for Next-Generation Antimalarials” (ACS Infect Dis, 2020).)
